Compound activity (PubChem)
KCC2 mod – KCC2 (human) Cl- transport modulation; Q9H2X9; actives 2.2% (n = 190,000); KCC2 cells, thallium flux FluoZin-2 fluorescence; B-score of Tl+ flux slope (higher = more flux/activation; lower = inhibition) at 10 µM;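 active means thallium flux slope and its plate-corrected score both differing from the plate sample mean at a set confidence after two filtering rounds, in either direction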;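 further: slope of fluorescence scaled to starting intensity during 10 to 20 s after thallium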
Target sequence (Q9H2X9 whole entry, looked up): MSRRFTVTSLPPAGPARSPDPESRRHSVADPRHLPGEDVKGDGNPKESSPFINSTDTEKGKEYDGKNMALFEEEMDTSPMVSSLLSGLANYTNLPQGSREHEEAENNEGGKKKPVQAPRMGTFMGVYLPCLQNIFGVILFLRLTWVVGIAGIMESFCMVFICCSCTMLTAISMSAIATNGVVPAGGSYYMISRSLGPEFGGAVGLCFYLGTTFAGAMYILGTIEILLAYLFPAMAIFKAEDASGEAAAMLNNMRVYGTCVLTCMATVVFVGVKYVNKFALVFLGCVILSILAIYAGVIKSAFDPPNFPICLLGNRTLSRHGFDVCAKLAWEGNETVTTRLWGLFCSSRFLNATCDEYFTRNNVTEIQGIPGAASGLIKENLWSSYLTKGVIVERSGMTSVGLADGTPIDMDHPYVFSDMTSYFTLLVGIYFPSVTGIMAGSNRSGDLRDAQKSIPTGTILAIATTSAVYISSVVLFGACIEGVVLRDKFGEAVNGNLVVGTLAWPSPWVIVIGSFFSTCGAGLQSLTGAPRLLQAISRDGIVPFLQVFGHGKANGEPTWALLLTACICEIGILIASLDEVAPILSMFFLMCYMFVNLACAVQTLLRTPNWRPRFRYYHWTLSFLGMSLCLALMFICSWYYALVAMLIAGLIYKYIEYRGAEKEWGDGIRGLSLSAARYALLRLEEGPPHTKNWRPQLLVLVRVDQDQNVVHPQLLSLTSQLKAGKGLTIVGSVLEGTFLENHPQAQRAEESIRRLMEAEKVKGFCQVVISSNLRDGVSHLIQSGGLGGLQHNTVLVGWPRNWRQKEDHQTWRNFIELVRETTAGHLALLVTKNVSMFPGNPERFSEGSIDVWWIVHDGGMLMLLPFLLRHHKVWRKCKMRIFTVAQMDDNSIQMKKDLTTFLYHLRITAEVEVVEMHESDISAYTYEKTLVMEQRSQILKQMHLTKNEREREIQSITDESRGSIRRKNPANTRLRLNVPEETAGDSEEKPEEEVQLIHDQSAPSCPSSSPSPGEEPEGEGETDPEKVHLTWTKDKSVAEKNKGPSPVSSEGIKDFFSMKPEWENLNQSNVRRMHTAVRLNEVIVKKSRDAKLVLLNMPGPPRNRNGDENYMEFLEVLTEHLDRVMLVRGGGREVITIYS
WT yeast gro inh – growth inhibition of WT yeast, mitochondrial fusion screen | inhibition, % at 10 µM | mitochondrial fusion phenotypic screen, WT strain | actives 2.1% (n = 190,000); in the data active means inhibition above about 58%; tested in S. cerevisiae
Yeast life ext – extends the lifespan of yeast; S. cerevisiae growth with nicotinamide, OD615; deaD strain in restrictive glucose medium; inhibition of the nicotinamide effect, % at 10 µM; actives 0.68% (n = 130,000); AID 775;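 active means inhibition above a set limit, placed 3 SD over the median of all compounds, cut at about 26% in these data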;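 further: 0% = nicotinamide-treated wells and 100% = cells grown without nicotinamide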
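Material: Modified budding yeast, DeaD strain | Medium: Restrictive glucose medium | Probe or stimulus: 1.5 mM nicotinamide | Dosing: Single dose 10 µM compound, 0.25% DMSO | Times: 48 h at 30 °C | Technique: OD615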
RAM inhibit – yeast RAM network inhibition; S. cerevisiae dse1pr::URA3 reporter, 5-FOA growth OD615, 2 d; analog-sensitive cbk1-as2 kinase mutant strain; inhibition, % at 50 µM; actives 1.8% (n = 190,000);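 active means inhibition above a set limit, 3 SD over mean compound inhibition, cut at about 8.4% in these data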;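 further: 0% = DMSO-only wells with no growth and 100% = 10 µM 1-NA-PP1 full growth; inhibition rescues growth on 5-FOA so higher OD means more RAM inhibition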
Yeast growth inh – yeast BB579 growth reduction in restrictive medium; S. cerevisiae BB579 growth, OD615, 48 h; inhibition, % at 10 µM; actives 0.51% (n = 140,000);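 active means inhibition above a set limit, 3 SD over the mean compound inhibition, cut at about 44% in these data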
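Test system: Saccharomyces cerevisiae DeaD strain BB579, replicative lifespan model yeast | Buffer or medium: Restrictive CSMM-D medium | Doses: One dose, 10 µM compound with 0.25% DMSO | Incubation: 48 h exposure, 30 °C | Detection: Culture absorbance at 615 nm | Control set: Amphotericin B at 10 µg/mL as positive control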
KCC2 secondary – KCC2 (human) modulation, secondary assay; normalised thallium flux (F/F0 slope) at 10 µM; HEK293-KCC2, thallium flux, FluoZin2 fluorescence; hits give high values; shares compounds with KCC2 mod; actives 15% (n = 3,700); AID 1713;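 active means thallium flux slope above the same plate's solvent-only control mean plus 3 SD; inconclusive means the two replicate wells disagree; inactive means no significant difference from solvent-only control wells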
KCC2 bumet counter – thallium flux persisting under bumetanide in KCC2 cells, counter-screen secondary assay | shares compounds with KCC2 mod | AID 1714 | normalized thallium flux at 10 µM | actives 49% (n = 3,700) | HEK293-KCC2 + bumetanide/ouabain, thallium flux FluoZin2; hits give high values;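 active means thallium entry rate above the same plate's blocked-transporter control wells by more than 3 SD; inconclusive means the two repeat wells disagree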;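 further: raw slope of fluorescence over initial fluorescence between 10 and 20 s after thallium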
KCC2 secondary2 – confirmation of human KCC2 transport modulators; shares compounds with KCC2 mod; HEK293-KCC2, thallium flux FluoZin2 fluorescence; actives lie on both sides; F/F0 rise rate, 10–20 s post-thallium; normalized thallium flux at 10 µM; actives 23% (n = 3,700); AID 1715;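 active means thallium flux slope more than 3 SD above or below the plate's solvent-only control mean, mostly below; inconclusive means the two repeat wells disagreed; inactive means no significant shift from solvent-only controls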;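 further: raw slope with 0.1% DMSO as baseline and bumetanide as block control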
HEK counter1 – parental HEK flux effect, counter-screen. actives 46% (n = 3,700). shares compounds with KCC2 mod. thallium flux rate (normalised fluorescence) at 10 µM. HEK293 parental cells, thallium flux FluoZin2, ouabain; baseline-ratio fluorescence slope, 10–20 s after thallium;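 active means thallium flux rate significantly above the same plate's solvent-only control wells, beyond their mean plus 3 SD; inconclusive means the two replicate wells gave conflicting results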
KCC2 retest ouab – confirmation of human KCC2 modulators with ouabain; HEK293-KCC2, thallium flux FluoZin2 fluorescence; bidirectional: low = inhibitor, high = activator; actives 48% (n = 3,700); shares compounds with KCC2 mod; raw Tl+ flux slope (below DMSO = inhibition, above = activation) at 10 µM;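 active means thallium flux slope beyond 3 SD from same-plate DMSO control mean in most replicates, usually higher, sometimes lower; inconclusive means repeat tests gave conflicting results; inactive means no significant difference from controls in most replicates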;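 further: slope of initial-normalized fluorescence between seconds 10 and 20 after thallium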
HEK293 Tl flux2 – acts in parental HEK cells, second KCC2 counter-screen; HEK293 parental, thallium flux FluoZin-2 fluorescence slope; AID 1718; shares compounds with KCC2 mod; thallium flux slope at 10 µM; actives 33% (n = 3,700);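 active means thallium flux slope above the same plate's solvent-control mean plus 3 SD in both duplicate wells; inconclusive means duplicate wells that disagreed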;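 further: run without ouabain in cells lacking the KCC2 cotransporter; slope of fluorescence scaled to its starting value between 10 and 20 s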
* hit, by the source's call; ? = inconclusive; / = no result given. Hits are enriched below; roughly 5.5% of the tested compounds scored in any of these assays.

SMILES	KCC2 mod	WT yeast gro inh	Yeast life ext	RAM inhibit	Yeast growth inh	KCC2 secondary	KCC2 bumet counter	KCC2 secondary2	HEK counter1	KCC2 retest ouab	HEK293 Tl flux2
O=C(CSc1nnc(SCc2cccc3ccccc23)s1)N/N=C/c1c[nH]c2ccccc12	-3.92*	-4.5	1.1	4.1	-19.2	0.00573*	0.014*	0.0237*	0.0089*	0.0242*	?
Cc1ccc(-n2nnnc2-c2cnc(N3CCCC3)nc2C(F)(F)F)cc1	-1.56	5.8	-9.4	1.4	-50.1	/	/	/	/	/	/
Cc1nc(C(N)=O)nc2ccccc12	-0.521	/	/	/	/	/	/	/	/	/	/
O=C(NCC1CCCO1)C1CCN(S(=O)(=O)c2cccc3cccnc23)CC1 (stereo not drawn)	0.186	2.2	-10.1	2.6	18.6	/	/	/	/	/	/
Cc1cc(Cl)cc(Cl)c1OCCOc1cccc2cccnc12	-6.98*	/	-3.1	0.9	-38.6	0.00571	0.00449	0.0292	0.00807	0.0178	0.0115
CN(C)C(=O)COc1ccc(Oc2ccccc2)cc1	-0.405	-5.7	/	-0.5	/	/	/	/	/	/	/
Brc1cccc(-c2cnc3n2CCCCC3)c1	/	2.5	5.6	-0.2	-62.2	0.00925	0.00562	0.0333	0.00376	0.0191	0.0111
COc1ccc2c(-c3ccccc3)cc(SC(C)C(N)=O)nc2c1 (stereo not drawn)	5.47*	19.1	/	0.8	/	0.00983	0.00805*	0.0336	0.0143*	0.0232	?
COC(=O)c1cnc(Oc2ccc(NC(=O)NC(=O)c3ccccc3Cl)cc2)cc1C(F)(F)F	1.01	/	/	/	/	/	/	/	/	/	/
CCCCn1c(SCC(=O)Nc2cc(C)[nH]n2)nc2ccsc2c1=O	-0.639	2.1	1.4	6.7	-29.1	/	/	/	/	/	/
O=C(NNC(=O)c1ccc(Oc2cc(Cl)cc(Cl)c2)o1)c1ccccc1	28.3*	/	/	/	/	0.0138*	0.051*	0.0299	0.0195*	0.0362*	0.0117*
O=C(COc1cccnc1[N+](=O)[O-])c1ccc(Cl)s1	-0.701	/	/	/	/	/	/	/	/	/	/
Cc1nc(SCC(=O)Nc2c(C)nn(C)c2C)c2cnn(-c3ccccc3)c2n1	-6.8*	-6.6	-10.1	0.1	-17.6	0.00693	0.00638	0.0275	0.00636	0.0202	0.00927
CCc1nnc(NC(=O)c2ccc3ccccc3n2)s1	6.44*	48.3	/	-0.8	/	?	0.0266*	0.0307	0.0126*	?	0.0107*
COc1ccc(C(=O)N2N=C(c3ccccc3)CC2(O)C(F)(F)F)cc1 (stereo not drawn)	10.8*	7.4	/	4.6	/	0.00545	0.0171*	0.0352	0.0138*	0.0258*	0.0169*
S=C(NCCc1ccccc1)NCc1cccs1	-4.44*	-10.0	-5.5	-0.4	14.1	0.0186	0.00448	0.0253*	0.00702	0.014	0.00986
Cc1cc(C(=O)OCC(=O)Nc2cccc(S(=O)(=O)N(C)C)c2)c2ccccc2n1	-2.89*	-5.0	/	0.9	/	0.00886	0.006	0.0295	0.00571*	0.0188	0.00926
O=C(CCn1c(=O)c2ccccc2n(Cc2ccccc2)c1=O)NC1CCN(Cc2ccccc2)CC1	-0.119	/	/	/	/	/	/	/	/	/	/
CCOC(=O)N1CCN(C(=O)CS(=O)(=O)c2cn(Cc3ccccc3C)c3ccccc23)CC1	-1.41	3.5	-1.9	4.8	-44.5	/	/	/	/	/	/
Cc1[nH][nH]c(=O)c1C(c1ccc(-c2ccc(Cl)c(Cl)c2)o1)c1c(C)[nH][nH]c1=O	-3.94*	-14.8	1.6	0.2	-17.3	0.00695	0.00466	0.0224*	0.00741	0.015*	0.00931
O=C(Nc1cccc(S(=O)(=O)N2CCCCC2)c1)c1ccc(S(=O)(=O)C(F)F)cc1	-1.31	-7.3	/	4.1	/	/	/	/	/	/	/
Cc1ccc(C)c(NC(=S)N/N=C/C(C)c2ccccc2)c1 (stereo not drawn)	25.3*	22.6	/	1.5	/	0.0114	0.0244*	0.033	?	?	0.00835
O=C(CSc1nc2ccccc2[nH]1)Nc1nc(-c2ccc(Br)cc2)cs1	-0.442	-0.2	9.4	6.2	-20.3	/	/	/	/	/	/
CCNC(=S)N/N=C(\C)c1ccc2ccccc2c1OC(F)F	7.69*	72.9*	/	3.0	/	0.0121*	0.0625*	0.0371	0.0218*	0.0456*	0.0149*
CN(Cc1ccccc1)S(=O)(=O)c1ccc(Cl)c(C(=O)NCCc2ccccn2)c1	-4.38*	-6.0	/	-0.1	/	0.00732	0.00497	0.0182*	0.00676	0.012*	0.00915
SMILES	KCC2 mod	WT yeast gro inh	Yeast life ext	RAM inhibit	Yeast growth inh	KCC2 secondary	KCC2 bumet counter	KCC2 secondary2	HEK counter1	KCC2 retest ouab	HEK293 Tl flux2
CC(C)(C)c1cc(CCC(=O)NNC(=S)NC(=O)c2ccccc2)cc(C(C)(C)C)c1O	53.8*	12.0	6.3	2.9	23.4	0.0334*	0.105*	0.0357	0.0906*	0.0822*	0.0199*
COC(=O)c1ccc2c(=O)n(Cc3ccco3)c(SCC(=O)Nc3ccc(C)c(Cl)c3)nc2c1	0.00514	16.6	-1.9	1.8	-64.9	/	/	/	/	/	/
Cc1ccc(N(CN2CCCC2=O)C(=O)c2ccc(C)c(C)c2)cc1	/	-1.8	-0.2	0.9	-16.3	/	/	/	/	/	/
CCN(CC)S(=O)(=O)c1cc(NC(=O)CNc2c(C)n(C)n(-c3ccccc3)c2=O)ccc1C	-0.769	-16.8	/	0.1	/	/	/	/	/	/	/
CCOc1ccc(/C=N/NC(=O)CN2CCCCCCC2)cc1	0.0119	0.0	/	2.7	/	/	/	/	/	/	/
Cc1cccc(C)c1NC(=O)CC(NCCc1ccccc1)C(=O)O (stereo not drawn)	1.11	-6.7	1.2	-1.2	-30.2	/	/	/	/	/	/
CN(CC(=O)Nc1ccc(C#N)cc1)Cc1ccc(Cl)cc1	-0.259	29.2	-11.4	1.8	-24.5	/	/	/	/	/	/
O=S(=O)(NCC(c1cccnc1)N1CCN(c2ccccc2)CC1)c1cc(F)ccc1F (stereo not drawn)	-0.585	27.3	-8.4	-0.6	-53.4	/	/	/	/	/	/
CCOC(=O)c1cc2c(ccn2C)n1CC(=O)N1CCC(Cc2ccccc2)CC1	-5.88*	19.2	4.7	6.9	-32.6	0.0109	0.00571	?	0.00788	0.0157*	0.0118
CCOc1ccc(-c2nc(N)ncc2Oc2ccc(OC)cc2)c(O)c1	0.924	/	/	/	/	/	/	/	/	/	/
Cc1ccc(OCC(=O)NC(=S)Nc2ccc3c4c(cccc24)CC3)cc1	13.3*	6.0	1.3	5.7	22.9	0.0105	0.0141*	0.0347	0.0117*	?	0.0108
